Source: PubChem BioAssay
GASC1 inh – inhibitors of GASC-1 (KDM4C) histone demethylase, primary screen, biochemical, single concentration HTS | inhibition, % at 12.5 µM | AID 720574, 2013 | Lysine-specific demethylase 4C (Homo sapiens), Q9H3R0 | 96,000 tested, 0.15% active | GST-KDM4C 2-372, H3K9me3 peptide, LANCE TR-FRET;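 active = mean replicate inhibition above about 25%, with at least 55% of replicates also reaching it, limit read from the data, passing the limit was not always enough; inconclusive = only one of those two conditions met; inactive = neither condition met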
Target sequence (Q9H3R0 2-372 limits assumed): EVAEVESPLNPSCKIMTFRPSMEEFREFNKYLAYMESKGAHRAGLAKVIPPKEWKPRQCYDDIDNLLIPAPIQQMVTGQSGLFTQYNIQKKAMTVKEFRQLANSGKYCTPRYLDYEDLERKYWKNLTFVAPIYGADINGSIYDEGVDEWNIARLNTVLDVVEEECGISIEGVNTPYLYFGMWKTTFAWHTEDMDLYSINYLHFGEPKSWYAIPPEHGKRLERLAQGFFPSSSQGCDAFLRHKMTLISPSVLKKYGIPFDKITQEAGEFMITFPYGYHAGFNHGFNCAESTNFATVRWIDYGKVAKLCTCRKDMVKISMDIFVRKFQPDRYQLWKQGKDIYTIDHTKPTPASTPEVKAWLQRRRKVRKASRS
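System – N-terminal GST-fused human GASC-1 (KDM4C) fragment, residues 2-372 · Input – enzyme final amount 10 nM · Technique – LANCE TR-FRET, Eu antibody, ULight-streptavidin, EDTA, ex 340 nm, em 618/671 nm · Medium – HEPES buffer, pH 7.5, plus ascorbate · Incubation – enzyme reaction 30 min, then detection 60 min, both room temperature · Reagent – H3K9me3 peptide with Fe(II)/2OG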
T cruzi growth-1 – T. cruzi intracellular proliferation inhibitors, primary screen, cell-based, beta-gal Tulahuen parasites, NIH3T3 host, luminescence. 77,000 tested, 5.9% active. T. cruzi beta-gal in NIH3T3, GalScreen luminescence, 90 h. inhibition, % at 8.34 µM;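 active = mean inhibition above about 93%, with at least 55% of replicates each passing it, limit read from the data, passing the limit was not always enough; inconclusive = only one of those two conditions holds; inactive = neither condition holds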
IDH1 R132H inh – inhibitors of IDH1 R132H reductase, primary screen, biochemical, plate reader, single point | AID 624101, 2012 | inhibition, % at 10 µM | 70,000 tested, 0.18% active | diaphorase/resazurin fluorescence, 60 min; in the data active = inhibition above about 34%; inconclusive = no clear call, values can overlap the other calls; inactive = below about 11%;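 note: 0% = DMSO and 100% = no enzyme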
Target sequence (O75874 whole entry R132H): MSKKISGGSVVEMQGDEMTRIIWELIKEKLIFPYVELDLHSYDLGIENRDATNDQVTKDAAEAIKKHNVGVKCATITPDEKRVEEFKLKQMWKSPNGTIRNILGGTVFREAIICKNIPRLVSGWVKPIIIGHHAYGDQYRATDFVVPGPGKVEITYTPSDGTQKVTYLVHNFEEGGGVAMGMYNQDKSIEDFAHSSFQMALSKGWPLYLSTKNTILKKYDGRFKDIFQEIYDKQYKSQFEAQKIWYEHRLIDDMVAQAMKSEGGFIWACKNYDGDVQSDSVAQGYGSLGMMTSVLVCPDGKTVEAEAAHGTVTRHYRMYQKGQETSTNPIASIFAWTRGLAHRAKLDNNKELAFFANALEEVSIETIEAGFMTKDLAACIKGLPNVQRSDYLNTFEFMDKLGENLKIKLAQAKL
Pf Dd2 inh – P. falciparum Dd2 growth inhibitors, primary screen, SYBR Green fluorescence, single dose replicates; 72 h; hits give low values; activity change, % at 10 µM; 94,000 tested, 2.3% active; AID 1159554, 2015; in the data active = activity change below about -80%; inconclusive = no clear call, values can overlap the other calls
T cruzi growth-2 – T. cruzi intracellular proliferation inhibitors, confirmation, cell-based, NIH3T3 host, beta-gal parasite, luminescence, cherry-pick; shares compounds with T cruzi growth-1; T. cruzi beta-gal in NIH3T3, GalScreen luminescence, 90 h; inhibition, % at 8.35 µM; 5,600 tested, 72% active; AID 651739, 2012;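 active = mean replicate inhibition above about 95% and at least 55% of replicates individually reaching it, limit read from the data; inconclusive = only one of the two criteria is met; inactive = neither criterion is met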
T cruzi growth-3 – inhibitors of intracellular T. cruzi replication, confirmation, NIH3T3 host cells, beta-gal parasites, cherry-pick, set 2; shares compounds with T cruzi growth-1; T. cruzi beta-gal in NIH3T3, GalScreen luminescence, 90 h; inhibition, % at 2.09 µM; 5,600 tested, 21% active; AID 651740, 2012;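 active = mean inhibition above about 95%, with at least 55% of replicates also reaching it, limit read from the data; inconclusive = meets just one of the two conditions; inactive = meets neither condition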;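 note: plate controls were neutral control median for no effect and positive control median for full effect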
NIH3T3 tox – cytotoxicity in mouse NIH/3T3 fibroblasts, confirmation, cytotoxicity control for T. cruzi proliferation inhibitor project, cell-based, cherry-pick, single point; shares compounds with T cruzi growth-1; NIH/3T3 viability, CellTiter-Glo ATP luminescence, 90 h; cytotoxicity (signal decrease), % at 8.35 µM; 5,600 tested, 14% active; AID 651742, 2012;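 active = mean signal decrease across replicates above about 35% based on untreated-well scatter, with enough replicates individually passing, limit read from the data; inconclusive = no rule stated though some were filed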;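 note: 0% = median of neutral control wells and 100% = median of positive control wells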
NIH3T3 tox 2 – NIH/3T3 fibroblast cytotoxicity, confirmation, cytotoxicity control, cell-based, cherry-pick, single point, set 2; inhibition, % at 24.9 µM; shares compounds with T cruzi growth-1; NIH/3T3 viability, CellTiter-Glo ATP luminescence, 90 h; 5,600 tested, 56% active; AID 651744, 2012;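 active = mean loss of cell viability signal at or above a set limit, and enough replicates individually reaching it; inconclusive = meets only the mean limit or only the replicate share; inactive = meets neither condition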;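 note: 0% = median of neutral control wells and 100% = median of positive control wells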
Numbers without * were called inactive; ? = inconclusive; / = no result given. Shown are actives, neighbours in structure and some others; about 5.8% of the full set was active somewhere.

SMILES	GASC1 inh	T cruzi growth-1	IDH1 R132H inh	Pf Dd2 inh	T cruzi growth-2	T cruzi growth-3	NIH3T3 tox	NIH3T3 tox 2
COc1ccc(-c2nnc3c4ccccc4c(C)nn23)cc1S(=O)(=O)NC(C)c1ccccc1 (configuration not stated)	/	/	0.1	/	/	/	/	/
C[C@H]1CCCCO[C@@H](CN(C)Cc2ccc(C(F)(F)F)cc2)[C@@H](C)CN([C@@H](C)CO)C(=O)c2cc(NC(=O)Nc3cccc4ccccc34)ccc2O1	-0.7	?	/	-27.1	108.1*	107.8*	10.4	11.2
C[C@@H]1CN([C@H](C)CO)S(=O)(=O)c2ccc(-c3ccncc3)cc2O[C@H]1CN(C)Cc1ccccn1	-2.0	112.4*	/	-31.0	93.6	?	?	57.6*
COC(=O)c1ccc(-n2nnnc2SCC(=O)Nc2ccccc2)cc1	/	/	-0.2	/	/	/	/	/
OC[C@H]1[C@H](c2ccc(-c3ccccc3F)cc2)[C@H]2CN(Cc3cccnc3)CCCCN21	-0.3	72.1	/	13.8	/	/	/	/
CCc1ccc(Nc2nc3ccccc3nc2NS(=O)(=O)c2ccc(NC(C)=O)cc2)cc1	/	/	2.5	/	/	/	/	/
C[C@@H]1CCCCO[C@@H](CN(C)C(=O)Cc2ccccc2)[C@H](C)CN([C@@H](C)CO)C(=O)c2cc(NS(=O)(=O)c3ccc(Cl)cc3)ccc2O1	0.4	99.7*	/	6.2	106.0*	73.8	2.9	46.6
COc1cccc(-c2ccc3c(c2)[C@@H]2[C@@H](CCN2C(=O)C2CCC2)[C@@H](CO)N3)c1	-0.9	19.2	/	-32.7	/	/	/	/
C[C@@H]1O[C@@H](O[C@H]2[C@H](O[C@H]3CC[C@@]4(C)C(CC[C@]5(C)C4CC=C4C6CC(C)(C)CC[C@]6(C(=O)O)CC[C@]45C)[C@]3(C)CO)OC[C@H](O)[C@@H]2O)[C@H](O)[C@H](O)[C@H]1O (some centres not stated)	/	/	0.3	/	/	/	/	/
O=S(=O)(c1cccs1)N1CCCCN2[C@H](CO)[C@@H](c3ccc(/C=C/c4ccccc4)cc3)[C@@H]2C1	0.6	96.8*	/	7.7	105.3*	42.1	25.5	23.5
COc1ccc(N2C(=O)CC(SCC(=O)Nc3cccc(Br)c3)C2=O)cc1 (configuration not stated)	/	/	0.2	/	/	/	/	/
Cc1cc(C)cc(NC(=O)CSc2nc3ccccc3s2)c1	/	/	0.4	/	/	/	/	/
Cc1ccc(S(=O)(=O)Nc2ccc3c(c2)C(=O)N([C@H](C)CO)C[C@@H](C)[C@H](CN(C)C(=O)Cc2ccccc2)OCCCC[C@@H](C)O3)cc1	0.2	96.6*	-4.3	-32.1	107.5*	63.1	1.2	-15.0
O=C(C[C@H]1C[C@H]2c3cc(NS(=O)(=O)c4ccc(F)cc4)ccc3O[C@H]2[C@H](CO)O1)NCc1ccc(-c2ccccc2)cc1	-6.2	100.6*	0.7	-71.1	86.9	101.0*	66.3*	67.4*
CCOC(=O)c1ccc(NC(=O)CN2C(=O)C3C4C=CC(C5CC45)C3C2=O)cc1 (configuration not stated)	/	/	-0.4	/	/	/	/	/
CC(C)CC#Cc1ccc2c(c1)O[C@@H](CN(C)Cc1ccncc1)[C@@H](C)CN([C@H](C)CO)S2(=O)=O	-1.0	129.8*	-0.1	-55.5	100.2*	90.9	0.6	104.5*
C[C@@H]1CN([C@@H](C)CO)S(=O)(=O)c2ccc(-c3ccncc3)cc2O[C@H]1CN(C)C(=O)CC1CC1	5.4	118.1*	0.5	-5.7	84.4	85.9	3.2	?
C[C@@H]1CN([C@@H](C)CO)C(=O)c2cc(/C=C/c3ccccc3)cnc2O[C@@H]1CN(C)C(=O)Nc1ccccc1F	0.0	108.8*	1.7	-29.9	89.4	36.4	14.5	24.3*
C[C@H]1CN([C@@H](C)CO)C(=O)c2cc(NC(=O)Nc3cccc4ccccc34)ccc2O[C@H]1CN(C)Cc1ccccc1	-1.5	45.6	-1.5	2.6	/	/	/	/
C[C@@H]1CCCCO[C@H](CN(C)C)[C@H](C)CN([C@@H](C)CO)C(=O)c2cc(NC(=O)Nc3cccc4ccccc34)ccc2O1	-1.1	73.9	-5.2	-37.3	/	/	/	/
COc1ccc(C#Cc2ccc3c(c2)[C@@H]2[C@@H](CCN2C(=O)c2cccc(F)c2)[C@@H](CO)N3)cc1	-0.6	102.2*	/	-59.3	108.1*	83.9	-1.6	25.8*
N#Cc1cccc(-c2ccc([C@@H]3[C@H]4CN(C(=O)Nc5cccc(F)c5)CCCCN4[C@H]3CO)cc2)c1	-1.4	92.8	/	-40.0	/	/	/	/
Cc1ccnc(SCC(=O)Nc2sc3c(c2C(=O)Nc2ccccc2)CCCC3)n1	/	/	1.2	/	/	/	/	/
Cc1ccc(S(=O)(=O)NC(C)C(=O)Nc2ccc3c(c2)OCCO3)cc1 (configuration not stated)	/	/	0.6	/	/	/	/	/
OC[C@H]1[C@@H](c2ccc(C#Cc3ccccc3F)cc2)[C@@H]2CN(CC3CCOCC3)CCCCN12	1.3	85.1	/	-57.6	/	/	/	/
SMILES	GASC1 inh	T cruzi growth-1	IDH1 R132H inh	Pf Dd2 inh	T cruzi growth-2	T cruzi growth-3	NIH3T3 tox	NIH3T3 tox 2
O=S(=O)(Cc1ccccc1)N1CCCCN2[C@H](CO)[C@H](c3ccc(-c4ccccc4)cc3)[C@H]2C1	-0.7	106.4*	/	-42.2	98.1*	63.3	54.1*	104.0*
COc1ccccc1NC(=O)COc1ccc(C(=O)Nc2cccc(C(F)(F)F)c2)cc1	/	/	-0.1	/	/	/	/	/
COc1ccc(C#Cc2ccc3c(c2)[C@@H]2[C@@H](CCN2C(=O)c2ccccc2F)[C@H](CO)N3)cc1	0.1	100.5*	/	-33.1	93.3	19.5	-15.3	9.1
O=C(C[C@H]1CC[C@H]2[C@@H](COC[C@@H](O)CN2Cc2cccc(-c3ccncc3)c2)O1)N1CCCCC1	-0.7	109.3*	/	-17.8	59.0	-12.6	-23.1	-4.9
CO[C@@H](CN(C)S(=O)(=O)c1cccc(Cl)c1)[C@@H](C)CN([C@H](C)CO)S(=O)(=O)c1cccc(Cl)c1	-2.3	90.7	-0.4	-21.9	/	/	/	/
CC(C)CC#Cc1ccc2c(c1)O[C@@H](CN(C)Cc1ccccn1)[C@@H](C)CN([C@H](C)CO)S2(=O)=O	10.8	109.5*	-2.1	-17.2	105.6*	52.1	-7.2	104.1*
COCC#Cc1ccc([C@@H]2[C@@H](CO)N3CCCCN(Cc4cncnc4)C[C@@H]23)cc1	-0.2	105.6*	/	23.5	?	-11.1	7.0	-1.3
Cc1ccc(OCCCSc2nc(C)cc(=O)[nH]2)c(I)c1	/	/	0.2	/	/	/	/	/
C[C@H]1CCCCO[C@H](CN(C)C(=O)CCC(F)(F)F)[C@@H](C)CN([C@@H](C)CO)C(=O)c2cc(NS(=O)(=O)c3ccc(Cl)cc3)ccc2O1	-0.6	75.4	/	-44.8	/	/	/	/
